This is an account of results in ChEMBL document CHEMBL4513216, “Probing the Open Global Health Chemical Diversity Library for Multistage-Active Starting Points for Next-Generation Antimalarials” (ACS Infect Dis, 2020).

The data set in a line: Toxicity liver stage against HepG2, at 10uM. As to conditions: human, HepG2-A16-CD81EGFP cells; read-out: INHIBITION
The class given is cell-based. Also noted: test concentration 10 uM, cell line HepG2-A16-CD81EGFP. The gist of the method:
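Uninfected HepG2-A16-CD81EGFP cells, 3 × 10^3 per well, 1536-well, plated on prespotted compound at 10 μM final, parasite-free screening media added to match infected plates; puromycin 10 μM positive, DMSO 0.5% negative; run in parallel with 48 h PbLuc assay at 37 °C, 5% CO2; viability by CellTiter-Glo luminescence, normalized to controls.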
In the case of `F[C@@H]1CN(CC2CC2)C[C@@H]1OCc1nc2cnccc2[nH]1`, the cytotoxicity at 10 µM worked out at 8.42%.

`O=C(O)CNC(=O)Cc1csc(-c2ccccc2F)n1`: the cytotoxicity at 10 µM was -10.5%.

On to `CCN(CC)CCSc1nnc(N2CCN(c3ccc(F)cc3)CC2)s1`, for which the cytotoxicity at 10 µM was -5.12%.

Consider `COc1cc(C)c(C)cc1S(=O)(=O)NCC(O)c1cccn1C` (stereo not given), for which the cytotoxicity at 10 µM is -6.19%.

For the molecule `O=C1NC(c2ccccc2)=N[C@@]12CC[C@@H]1CN(Cc3cccnc3)C[C@@H]12`, the cytotoxicity at 10 µM was 6.8%.

Turning to `CC(C)c1ncc(CN2CCC(O)(c3ccccc3F)CC2)cn1`, the cytotoxicity at 10 µM is -0.882%.

With `c1ccc(Cc2cccc(C3CCCN3C3CCOCC3)n2)cc1` (stereo not given), the cytotoxicity at 10 µM is 1.62%.

`CN(C)c1cncc(C2CCCN2S(=O)(=O)c2cn(C)cn2)n1` (stereo not given): the cytotoxicity at 10 µM was -27.1%.

Consider `Cc1ncccc1Oc1cncc(C2CCCN2Cc2cncn2C)n1` (stereo not given), for which the cytotoxicity at 10 µM was -32.8%.

Consider `CCn1ncc(S(=O)(=O)NC2(CN3CCOCC3)CCCCC2)c1C`, for which the cytotoxicity at 10 µM amounted to 3.83%.

On to `Cc1nc(C2CN(C)CCO2)cc(N2CCC(CO)CC2)n1` (stereo not given), for which the cytotoxicity at 10 µM is -34%.

As to `Cc1cnn(CC2CCN(CC(O)c3ccccc3)CC2)c1` (stereo not given), the cytotoxicity at 10 µM is -8.46%.

For `O=C(CCOc1ccccc1)NS(=O)(=O)Cc1ccccc1`, the cytotoxicity at 10 µM was -1.48%.

In the case of `Cc1oc(C)c(C(=O)NS(=O)(=O)c2ccc3c(c2)OCCO3)c1Br`, the cytotoxicity at 10 µM came out at 4.4%.

On to `O=C(CCNC1(c2nccs2)CCCC1)N1CCOCC1`, for which the cytotoxicity at 10 µM is 0.79%.

On to `CC(C(=O)N1CCc2ccccc2C1)N(C)Cc1cscn1` (stereo not given), for which the cytotoxicity at 10 µM was -1.6%.

In the case of `CCn1c(C)cc(C(=O)N2CCC(Nc3ccc(C)nn3)CC2)c1C`, the cytotoxicity at 10 µM is -5.52%.

With `Cc1csc(C2(NC(=O)CCNC(=O)C(C)(C)C)CCCC2)n1`, the cytotoxicity at 10 µM is -7.43%.

On to `O=C(c1ccoc1)N(Cc1ccncc1)C1CC1`, for which the cytotoxicity at 10 µM came out at 1.45%.

As to `c1nc(N2CCCC2Cn2cncn2)c2ccsc2n1` (stereo not given), the cytotoxicity at 10 µM was determined as 14.1%.

`COc1c(C)cnc(CSc2nnc(N3CCCC3)s2)c1C`: the cytotoxicity at 10 µM is -13.1%.

In the case of `Cc1oc(-c2ccsc2)nc1CC(=O)NCC(=O)Nc1cn[nH]c1`, the cytotoxicity at 10 µM is -1.36%.

Turning to `Cc1cc(=O)n2ncnc2n1CC(O)c1ccccc1F` (stereo not given), the cytotoxicity at 10 µM was -13.7%.

For `CCc1cnc(CN(C)C2CCN(CCCNS(C)(=O)=O)C2)o1` (stereo not given), the cytotoxicity at 10 µM is -3.4%.

For the molecule `Cc1cc(C)n(C2CCCN(C(=O)c3cccc(F)c3F)C2)n1` (stereo not given), the cytotoxicity at 10 µM was 4.35%.

On to `O=C(NCCO)Nc1c(F)cc(F)cc1-c1ccccc1`, for which the cytotoxicity at 10 µM is -1.99%.

Consider `CC1CCN(C)c2ccccc2N1C(=O)c1ccn(C)c(=O)c1` (stereo not given), for which the cytotoxicity at 10 µM came out at 2.36%.

Consider `Cc1cccc2nc(CNCc3cccc4c3OCCCO4)cn12`, for which the cytotoxicity at 10 µM is 20.8%.

With `CC(C)(C#N)c1ccc(NS(=O)(=O)CC2CCCCO2)cc1` (stereo not given), the cytotoxicity at 10 µM was found to be 0.548%.

With `Cc1csc(C2(NCc3nnc(-c4ccco4)o3)CCCC2)n1`, the cytotoxicity at 10 µM worked out at 0.416%.

Consider `Cc1ccc(OCC(O)CN(C)CC(=O)NC(C)C)c(C)c1` (stereo not given), for which the cytotoxicity at 10 µM was -7.55%.

`Cc1nn(C)c(Oc2cccnc2)c1NC(=O)C1CCCO1` (stereo not given): the cytotoxicity at 10 µM is -8.78%.

With `CNC(=O)Cc1noc(Cc2cccc(Cl)c2)n1`, the cytotoxicity at 10 µM was 0.335%.

For `CCOCC1CN(C(=O)CC2=CCCCC2)Cc2nnn(C)c21` (stereo not given), the cytotoxicity at 10 µM was -110%.

Consider `CCc1cnc(N2C[C@H]3CCCC(N(C)Cc4ccccn4)[C@H]3C2)nc1` (stereo not given in full), for which the cytotoxicity at 10 µM was -114%.

`COCCC(=O)N1CCC2(COCc3cnc(-c4cccnc4)nc32)C1` (stereo not given): the cytotoxicity at 10 µM was -115%.

As to `O=C(C1=CCCC1)N1C[C@@H]2COC[C@]2(COc2cccnc2)C1`, the cytotoxicity at 10 µM was -5.38%.

For `COCCC(=O)N1CCC2(COCc3c(C)nc(NCC4CC4)nc32)C1` (stereo not given), the cytotoxicity at 10 µM came to 2.19%.

`CCOCC1CN(Cc2cnn(C)c2)Cc2ncn(CC3CC3)c21` (stereo not given): the cytotoxicity at 10 µM amounted to 2.21%.

Turning to `O=C(Cc1ccc(-c2ccccc2)cc1)N1CCOCC(O)C1` (stereo not given), the cytotoxicity at 10 µM amounted to 1.51%.

As for `COCc1nc(CNC2CCN(C(C)C)CC2)no1`, the cytotoxicity at 10 µM was found to be 4.04%.

As for `CN(Cc1cnn(C)c1)c1nccc(-c2cc(C(=O)O)ccn2)n1`, the cytotoxicity at 10 µM was -7.33%.

For `Cc1nc(C(=O)N2CCN(C(=O)C3CCC3)[C@@H]3CS(=O)(=O)C[C@@H]32)cs1`, the cytotoxicity at 10 µM worked out at 12.5%.

Take `Cc1cc(C)c2nc(CN3CCC(C#N)CC3)cc(O)c2c1`: the cytotoxicity at 10 µM amounted to 6.27%.

On to `CCn1cnnc1Cn1cccc(C(F)(F)F)c1=O`, for which the cytotoxicity at 10 µM is -9.8%.

For the molecule `Cc1nn(C)cc1Cn1c(=O)ccc2ccccc21`, the cytotoxicity at 10 µM was -12.5%.

`CSCC(=O)N1CCc2c(cnc(C)c2-c2noc(-c3ccco3)n2)C1`: the cytotoxicity at 10 µM was 2.93%.

Consider `N[C@@H]1CCN(Cc2ccccc2CS(=O)(=O)c2ccccc2)C[C@H]1O`, for which the cytotoxicity at 10 µM was -2.58%.

For `CC(C)c1nc(CN(C)C(=O)CNS(=O)(=O)c2cccs2)no1`, the cytotoxicity at 10 µM is -16.8%.

As to `O=C1CC(NCc2cccc(O)c2)CN1CCc1cccc(Cl)c1` (stereo not given), the cytotoxicity at 10 µM was -130%.

`O=c1[nH]cccc1-c1nccc(C2(c3ccccc3Cl)CCNCC2)n1`: the cytotoxicity at 10 µM is -6.27%.

For `CCOCCC(=O)N1CCCC(CO)(CC2CC2)C1` (stereo not given), the cytotoxicity at 10 µM turned out to be 7.58%.

In the case of `Nc1nc(CN2CCCCC2Cn2cncn2)nc2ccccc12` (stereo not given), the cytotoxicity at 10 µM was -15.6%.

Turning to `CCOC1CCN(C(=O)Nc2ccc(=O)n(C)c2)CC1`, the cytotoxicity at 10 µM is -10.4%.

`O=C(NC1CCS(=O)(=O)C1)N1CCN(c2cnccn2)CC1` (stereo not given): the cytotoxicity at 10 µM is -0.685%.

With `Cn1ncc2c1CCCC2NCc1cnc(-c2ccccc2)nc1` (stereo not given), the cytotoxicity at 10 µM was -5.43%.

With `Cn1cc(CN2CCN(CC3(c4ccccc4)CC3)CC2)cn1`, the cytotoxicity at 10 µM was found to be 2.86%.

`Cn1ccnc1CNC(=O)c1cnc(C2CCNCC2)cn1`: the cytotoxicity at 10 µM is -1.31%.

Regarding `c1ccc(CN2CCc3ncnc(C4CCOC4)c3CC2)nc1` (stereo not given), the cytotoxicity at 10 µM came out at 8.88%.

`c1nc(CCC2CCCCN2)cc(N2CCCC2)n1` (stereo not given): the cytotoxicity at 10 µM was -21.6%.

With `c1csc(CN2CCC3(CCCN3CC3CC3)CC2)n1`, the cytotoxicity at 10 µM stood at 8.22%.

In the case of `O=C1[C@H]2CN(Cc3ccncc3)C[C@H]2CN1c1cncnc1`, the cytotoxicity at 10 µM was -0.748%.

For `Cc1cc(CN2C[C@@H]3COC[C@]3(COCc3csc(C)n3)C2)no1`, the cytotoxicity at 10 µM is 1.17%.

On to `Cn1nc(C2CCN(C(=O)CCN3CCOCC3)CC2)c2cccnc21`, for which the cytotoxicity at 10 µM was -13.8%.

Take `O=C(C[C@@H]1COC[C@H]2CN(Cc3ccccn3)C[C@@H]12)N1CCOCC1`: the cytotoxicity at 10 µM is -1.63%.

Turning to `CC(=O)N1CCn2c(-c3ccccc3)cnc2C12CCNCC2`, the cytotoxicity at 10 µM worked out at 7.43%.

For `CC(C)N1[C@H](Cn2cccn2)C[C@@H]2CN(C3CCOCC3)CC[C@@H]21`, the cytotoxicity at 10 µM amounted to 3.92%.

For `COCCN1CCN(Cc2c(C)noc2C)Cc2ccc(C)nc21`, the cytotoxicity at 10 µM was 3.47%.

Regarding `CC(C)CCN1C[C@@H]2C[C@H](C(=O)Nc3ccccc3)[C@H](C1)O2`, the cytotoxicity at 10 µM was -7.99%.

With `CN(C)C(=O)CN1C[C@H]2CC[C@@H](C1)N(Cc1c(Cl)cncc1Cl)C2`, the cytotoxicity at 10 µM was determined as 6.02%.
